Experimental findings from ChEMBL document CHEMBL1133105, “Antimalarial, antitrypanosomal, and antileishmanial activities and cytotoxicity of bis(9-amino-6-chloro-2-methoxyacridines): influence of the linker” (J Med Chem, 2000) are described below.

SMILES strings stand for the structures.

The first experiment deals with Trypanosoma brucei. The experiment can be described thus: Percentage of activity against Trypanosoma brucei at 6.25 uM. The format is functional.
Settings: not given
Put shortly:
(§1)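 Bloodstream-form T. brucei in HMI-9 medium, 10 000 parasites/well, exposed to 12.5, 6.25, 3.13 and 1.56 µM drug for 4 days. Read-out is % inhibition of parasite multiplication. Macrophage toxicity judged on mouse primary peritoneal macrophages.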
Take `COc1ccc2nc3cc(Cl)ccc3c(NCCCN(CCCNc3c4ccc(Cl)cc4nc4ccc(OC)cc34)C(=O)CCN3CCOCC3)c2c1`: the “Inhibition of parasite multiplication” value stood at 100%.
Still for that read-out and setting: under `COc1ccc2nc3cc(Cl)ccc3c(NCCCNCCCNc3c4ccc(Cl)cc4nc4ccc(OC)cc34)c2c1` stands 100%.

The test system of a further experiment is Trypanosoma cruzi. Briefly: In Vitro evaluation for the percentage of activity towards Trypanosoma cruzi at 3.13 uM Concentration; Toxic upon mouse primary peritoneal macrophages.
Settings: not given
Format: functional, organism-based. Put shortly:
(§2)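 Mouse peritoneal macrophages, 30 000/well, infected after 24 h with about 100 000 T. cruzi trypomastigotes per well plus 2-fold drug dilutions (12.5–1.56 µM). Incubated 4 days at 37 °C, 5% CO2. Methanol-fixed, Giemsa-stained and scored microscopically as % reduction of total parasite load (free trypomastigotes plus intracellular amastigotes) versus untreated controls.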
Regarding `COc1ccc2nc3cc(Cl)ccc3c(NCCCNCCCNc3c4ccc(Cl)cc4nc4ccc(OC)cc34)c2c1`, the Cytotoxicity result was “Toxic”.

The next experiment has as its system Trypanosoma cruzi. Briefly: Percentage of activity against Trypanosoma cruzi at 12.5 uM; Toxic upon mouse primary peritoneal macrophages.
Settings: not given
Format: functional, organism-based. An outline of the steps: as §2
Take `COc1ccc2nc3cc(Cl)ccc3c(NCCCN(CCCNc3c4ccc(Cl)cc4nc4ccc(OC)cc34)C(=O)CCN3CCOCC3)c2c1`: the Cytotoxicity result is “Toxic”.
Turning to `COc1ccc2nc3cc(Cl)ccc3c(NCCCNCCCNc3c4ccc(Cl)cc4nc4ccc(OC)cc34)c2c1`, the Cytotoxicity result is “Toxic”.

The test system of a further experiment is Trypanosoma brucei. The experiment can be described thus: Percentage of activity against Trypanosoma brucei at 3.13 uM. Format: functional.
Settings: not given
Put shortly:
as §1
`COc1ccc2nc3cc(Cl)ccc3c(NCCCN(CCCNc3c4ccc(Cl)cc4nc4ccc(OC)cc34)C(=O)CCN3CCOCC3)c2c1` came in with a Parasite growth inhibition of 100%.
For `COc1ccc2nc3cc(Cl)ccc3c(NCCCNCCCNc3c4ccc(Cl)cc4nc4ccc(OC)cc34)c2c1`, the Parasite growth inhibition is reported as 100%.

In the next experiment the test system is Trypanosoma cruzi. The experiment can be described thus: Percentage of activity against Trypanosoma cruzi at 1.56 uM. Format: functional.
Settings: not given
Put shortly: as §2
Compound `COc1ccc2nc3cc(Cl)ccc3c(NCCCN(CCCNc3c4ccc(Cl)cc4nc4ccc(OC)cc34)C(=O)CCN3CCOCC3)c2c1` showed a Parasite load reduction of 40%.
Same read-out and setting: the same measure for `COc1ccc2nc3cc(Cl)ccc3c(NCCCNCCCNc3c4ccc(Cl)cc4nc4ccc(OC)cc34)c2c1`: 60%.

Another experiment concerns Leishmania infantum. Briefly: In Vitro evaluation for the percentage of activity towards Leishmania infantum at 3.13 uM Concentration; Toxic upon mouse primary peritoneal macrophages. The format is functional, organism-based.
Settings: not given
An outline of the steps: (§3)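 Starch-stimulated mouse peritoneal macrophages, 30 000/well, infected after 24 h with spleen-derived L. infantum amastigotes (10:1) together with 2-fold drug dilutions (12.5–1.56 µM). Incubated 7 days at 37 °C, 5% CO2. Wright-stained slides scored microscopically as % reduction of total parasite load or of infected macrophages. Uninfected treated cultures judged microscopically for macrophage toxicity.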
`COc1ccc2nc3cc(Cl)ccc3c(NCCCN(CCCNc3c4ccc(Cl)cc4nc4ccc(OC)cc34)C(=O)CCN3CCOCC3)c2c1`: the Cytotoxicity result is “Toxic”.
Consider `COc1ccc2nc3cc(Cl)ccc3c(NCCCNCCCNc3c4ccc(Cl)cc4nc4ccc(OC)cc34)c2c1`, for which the Cytotoxicity entry is “Toxic”.

The subject of the next experiment is Trypanosoma cruzi. The experiment can be described thus: In Vitro evaluation for the percentage of activity towards Trypanosoma cruzi at 6.25 uM Concentration; Toxic upon mouse primary peritoneal macrophages.
Settings: not given
Format: functional, organism-based. Put shortly: as §2
As for `COc1ccc2nc3cc(Cl)ccc3c(NCCCN(CCCNc3c4ccc(Cl)cc4nc4ccc(OC)cc34)C(=O)CCN3CCOCC3)c2c1`, the Cytotoxicity entry is “Toxic”.
For the compound `COc1ccc2nc3cc(Cl)ccc3c(NCCCNCCCNc3c4ccc(Cl)cc4nc4ccc(OC)cc34)c2c1`, the Cytotoxicity entry is “Toxic”.

Another experiment deals with Leishmania infantum. The experiment can be described thus: Percentage of activity against Leishmania infantum at 12.5 uM Concentration; Toxic upon mouse primary peritoneal macrophages. The format is functional, organism-based.
Settings: not given
Put shortly: as §3
On to `COc1ccc2nc3cc(Cl)ccc3c(NCCCN(CCCNc3c4ccc(Cl)cc4nc4ccc(OC)cc34)C(=O)CCN3CCOCC3)c2c1`, for which the Cytotoxicity entry was “Toxic”.
Consider `COc1ccc2nc3cc(Cl)ccc3c(NCCCNCCCNc3c4ccc(Cl)cc4nc4ccc(OC)cc34)c2c1`, for which the Cytotoxicity entry was “Toxic”.

The test system of a further experiment is Trypanosoma cruzi. Briefly: Percentage of activity against Trypanosoma cruzi at 3.13 uM. The format is functional.
Settings: not given
Put shortly: as §2
In the case of `COc1ccc2nc3cc(Cl)ccc3c(NCCCN(CCCNc3c4ccc(Cl)cc4nc4ccc(OC)cc34)C(=O)CCN3CCOCC3)c2c1`, the “Reduction of T. cruzi parasite load” value is 60%.

For the next experiment, the system named is MRC5. The experiment can be described thus: Cytotoxicity on MRC-5 cells at 6.25 uM. The format is functional. Particulars: Homo sapiens. An outline of the steps:
(§4)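 MRC-5 human diploid embryonic lung cells seeded at 5 000/well, washed after 24 h, then given 2-fold drug dilutions (25, 12.5, 6.25, 3.13 µM) in RPMI + 5% FCS, final DMSO below 0.5%. Incubated 7 days at 37 °C, 5% CO2. MTT colorimetric read-out, scored as % reduction of absorbance at 540 nm versus untreated controls.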
Compound `COc1ccc2nc3cc(Cl)ccc3c(NCCCN(CCCNc3c4ccc(Cl)cc4nc4ccc(OC)cc34)C(=O)CCN3CCOCC3)c2c1` yielded a cytotoxicity at 6.25 µM of 100%.
Still for that read-out and setting: the same measure for `COc1ccc2nc3cc(Cl)ccc3c(NCCCNCCCNc3c4ccc(Cl)cc4nc4ccc(OC)cc34)c2c1`: 100%.

For the next experiment, the system named is MRC5. Briefly: Cytotoxicity on MRC-5 cells at 25 uM. The format is functional. Particulars: Homo sapiens. An outline of the steps: as §4
Compound `COc1ccc2nc3cc(Cl)ccc3c(NCCCN(CCCNc3c4ccc(Cl)cc4nc4ccc(OC)cc34)C(=O)CCN3CCOCC3)c2c1` gave a cytotoxicity at 25 µM of 100%.
Still for that read-out and setting: under `COc1ccc2nc3cc(Cl)ccc3c(NCCCNCCCNc3c4ccc(Cl)cc4nc4ccc(OC)cc34)c2c1` stands 100%.

In a further experiment the test system is Leishmania infantum. Briefly: In Vitro evaluation for the percentage of activity towards Leishmania infantum at 1.56 uM Concentration; Toxic upon mouse primary peritoneal macrophages. The format is functional, organism-based.
Settings: not given
An outline of the steps:
as §3
`COc1ccc2nc3cc(Cl)ccc3c(NCCCN(CCCNc3c4ccc(Cl)cc4nc4ccc(OC)cc34)C(=O)CCN3CCOCC3)c2c1`: the Cytotoxicity result was “Toxic”.

The test system of another experiment is Leishmania infantum. Briefly: Percentage of activity against Leishmania infantum at 6.25 uM; Toxic upon mouse primary peritoneal macrophages. The format is functional, organism-based.
Settings: not given
An outline of the steps:
as §3
As to `COc1ccc2nc3cc(Cl)ccc3c(NCCCN(CCCNc3c4ccc(Cl)cc4nc4ccc(OC)cc34)C(=O)CCN3CCOCC3)c2c1`, the Cytotoxicity result was “Toxic”.
With `COc1ccc2nc3cc(Cl)ccc3c(NCCCNCCCNc3c4ccc(Cl)cc4nc4ccc(OC)cc34)c2c1`, the Cytotoxicity entry is “Toxic”.

Another experiment has as its system Leishmania infantum. The experiment can be described thus: Percentage of activity against Leishmania infantum at 1.56 uM.
Settings: not given
The format is functional. Put shortly:
as §3
Consider `COc1ccc2nc3cc(Cl)ccc3c(NCCCNCCCNc3c4ccc(Cl)cc4nc4ccc(OC)cc34)c2c1`, for which the “Antileishmanial activity (% reduction of parasite load)” value was 40%.

A further experiment deals with MRC5. The experiment can be described thus: Cytotoxicity on MRC-5 cells at 3.13 uM. The format is functional. Particulars: Homo sapiens. An outline of the steps: as §4
`COc1ccc2nc3cc(Cl)ccc3c(NCCCN(CCCNc3c4ccc(Cl)cc4nc4ccc(OC)cc34)C(=O)CCN3CCOCC3)c2c1` had a cytotoxicity at 3.13 µM of 80%.
For `COc1ccc2nc3cc(Cl)ccc3c(NCCCNCCCNc3c4ccc(Cl)cc4nc4ccc(OC)cc34)c2c1`, the cytotoxicity at 3.13 µM was found to be 100%.

The test system of the next experiment is Plasmodium falciparum. Briefly: In vitro sensitivity for Plasmodium falciparum FcB1R. Format: functional, organism-based.
Settings: not given
An outline of the steps: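 Asynchronous P. falciparum cultures in human erythrocytes (0.5% parasitemia, 1% haematocrit) exposed to serially diluted drug for 24 h at 37 °C. [3H]hypoxanthine (0.5 µCi/well) then added for a further 24 h. Uptake compared with drug-free controls on the same plate. IC50 taken from the concentration–response curve, averaged over independent experiments. DMSO ≤0.1%.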
The term IC50 denotes the point on the concentration scale where inhibition reaches its midpoint. Low values mean greater potency, high ones weaker potency. The compound `COc1ccc2nc3cc(Cl)ccc3c(NCCCN(CCCNc3c4ccc(Cl)cc4nc4ccc(OC)cc34)C(=O)CCN3CCOCC3)c2c1` returned a concentration for half-maximal inhibition (IC50) of 0.026 µM. This counts as double-digit nanomolar.
The compound `COc1ccc2nc3cc(Cl)ccc3c(NCCCNCCCNc3c4ccc(Cl)cc4nc4ccc(OC)cc34)c2c1` returned an IC50 of 0.055 µM. This IC50 lies about 2.1-fold higher than the previous one.

Another experiment concerns Trypanosoma brucei. Briefly: Percentage of activity against Trypanosoma brucei at 1.56 uM.
Settings: not given
Format: functional. Put shortly: as §1
Take `COc1ccc2nc3cc(Cl)ccc3c(NCCCN(CCCNc3c4ccc(Cl)cc4nc4ccc(OC)cc34)C(=O)CCN3CCOCC3)c2c1`: the “Percent inhibition of parasite multiplication” value stood at 100%.
`COc1ccc2nc3cc(Cl)ccc3c(NCCCNCCCNc3c4ccc(Cl)cc4nc4ccc(OC)cc34)c2c1`: the “Percent inhibition of parasite multiplication” value was 100%.

The test system of the next experiment is Trypanosoma brucei. The experiment can be described thus: Percentage of activity against Trypanosoma brucei at 12.5 uM. Format: functional.
Settings: not given
Put shortly: as §1
As to `COc1ccc2nc3cc(Cl)ccc3c(NCCCN(CCCNc3c4ccc(Cl)cc4nc4ccc(OC)cc34)C(=O)CCN3CCOCC3)c2c1`, the “Inhibition of parasite multiplication” value was 100%.
Same read-out and setting: the same measure for `COc1ccc2nc3cc(Cl)ccc3c(NCCCNCCCNc3c4ccc(Cl)cc4nc4ccc(OC)cc34)c2c1`: 100%.

A further experiment has as its system MRC5. Briefly: Cytotoxicity on MRC-5 cells at 12.5 uM. Particulars: Homo sapiens. Format: functional. An outline of the steps:
as §4
In turn, `COc1ccc2nc3cc(Cl)ccc3c(NCCCN(CCCNc3c4ccc(Cl)cc4nc4ccc(OC)cc34)C(=O)CCN3CCOCC3)c2c1` displayed a cytotoxicity at 12.5 µM of 100%.
The same measure, in the same setting: the same measure for `COc1ccc2nc3cc(Cl)ccc3c(NCCCNCCCNc3c4ccc(Cl)cc4nc4ccc(OC)cc34)c2c1`: 100%.
